Data published in ChEMBL document CHEMBL3352298, “Identification of potent orally active factor Xa inhibitors based on conjugation strategy and application of predictable fragment recommender system” (Bioorg Med Chem, 2015).
Calls of active or inactive are those of the source. The rule behind the calls is not given here.

Assays:
[1] = target: T1, Coagulation factor X (Homo sapiens, UniProt P00742); test: Inhibition of human factor 10a using S-2222 chromogenic substrate assessed as hydrolysis at 1.36 uM by microplate reader
Procedure, shortened: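 Purified human fXa with chromogenic substrate S-2222 and inhibitor in 0.05 M Tris-HCl pH 8.4 or 0.15 M NaCl; reaction started with enzyme. Hydrolysis read continuously at 405 nm, 37 °C. Percent inhibition at final inhibitor 1.36 µM, single run.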

[2] = test system: Mus musculus; test: Anticoagulant activity in ICR mouse plasma assessed as prolongation of prothombin time at 100 mg/kg, po after 0.5 to 2 hrs relative to untreated control; assay type: functional
Procedure, shortened: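 Male ICR mice (30–37 g) given compound dissolved or suspended in 0.5% methyl cellulose, 100 mg/kg by gastric tube. PT measured by coagulometer at 37 °C with thromboplastin; expressed as fold of vehicle-treated baseline; n = 3.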

[3] = target: T1, Coagulation factor X; test: Inhibition of human factor 10a using S-2222 chromogenic substrate assessed as hydrolysis by microplate reader
[4] = test system: Plasma; test: Anticoagulant activity in mouse plasma assessed as concentration required to prolong prothombin time; assay type: functional
Procedure, shortened: (§1)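 Citrated plasma (human or mouse) spun at 3000 rpm for 10 min and stored at −40 °C. Clotting times read on a coagulometer at 37 °C; PT with thromboplastin, compared with a distilled water control. CT2 (concentration doubling clotting time) taken from each concentration–response curve; three determinations, mean reported.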

[5] = test system: Plasma; test: Anticoagulant activity in human plasma assessed as concentration required to double clotting time; assay type: functional; procedure, shortened: as §1
[6] = target: Trypsin (Homo sapiens, UniProt P07477+P07478+P35030); test: Inhibition of human Trypsin using S-2222 chromogenic substrate assessed as hydrolysis by microplate reader
[7] = target: Prothrombin (Homo sapiens, UniProt P00734); test: Inhibition of human Thrombin using S-2238 chromogenic substrate assessed as hydrolysis by microplate reader

T1 sequence (P00742 41-179 limits assumed): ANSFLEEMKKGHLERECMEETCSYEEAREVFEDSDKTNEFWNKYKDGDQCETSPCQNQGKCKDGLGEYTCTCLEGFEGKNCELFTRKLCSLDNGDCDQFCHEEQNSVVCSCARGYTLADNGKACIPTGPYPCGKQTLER
T1 sequence (P00742 235-488 limits assumed): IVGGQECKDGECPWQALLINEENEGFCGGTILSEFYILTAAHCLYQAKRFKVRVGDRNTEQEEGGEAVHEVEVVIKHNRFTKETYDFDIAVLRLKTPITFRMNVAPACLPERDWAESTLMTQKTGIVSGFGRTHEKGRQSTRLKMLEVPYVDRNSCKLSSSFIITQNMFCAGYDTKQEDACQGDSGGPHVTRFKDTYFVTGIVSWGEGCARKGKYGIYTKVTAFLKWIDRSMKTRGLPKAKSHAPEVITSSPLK

Compound | inhibition [1] | IC50 [3] [nM] | further results
CN1CCCN(c2ccc(C(=O)Nc3ccccc3C(=O)Nc3nc4ccccc4[nH]3)cc2)CC1 | inactive | – | –
COc1ccc(NC(=O)c2ccccc2NC(=O)c2ccc(N3CCCN(C)CC3)cc2)cc1.Cl | 85% | – | Ratio [2]: 1.02
CN1CCCN(c2ccc(C(=O)Nc3c(O)cc(Cl)cc3C(=O)Nc3ccc(Cl)cn3)cc2)CC1.Cl | – | 8.7 | Ratio [2]: 7.8
COc1cccc(NC(=O)c2ccccc2NC(=O)c2ccc(N3CCCN(C)CC3)cc2)c1 | 40% | – | –
Cc1cc(NC(=O)c2ccccc2NC(=O)c2ccc(N3CCCN(C)CC3)cc2)n[nH]1 | inactive | – | –
CN1CCCN(c2ccc(C(=O)Nc3ccccc3C(=O)Nc3ccccc3Cl)cc2)CC1 | 11% | – | –
CN1CCCN(c2ccc(C(=O)Nc3ccc(Cl)cc3C(=O)Nc3ccc(Cl)cn3)cc2)CC1.Cl | – | 3.6 | Ratio [2]: 1.21
Cc1ccc(NC(=O)c2cccc(O)c2NC(=O)c2ccc(N3CCCN(C)CC3)cc2)cc1.Cl | – | 68 | Ratio [2]: 2.11
COc1ccc(NC(=O)c2ccc(C)c(O)c2NC(=O)c2ccc(N3CCCN(C)CC3)cc2)cc1.Cl | – | 61 | Ratio [2]: 0.95
CN1CCCN(c2ccc(C(=O)Nc3c(O)cccc3C(=O)Nc3ccc(Cl)cc3)cc2)CC1.Cl | – | 6.9 | Ratio [2]: 2.67
COc1ccc(NC(=O)c2cc(Cl)cc(O)c2NC(=O)c2ccc(N3CCCN(C)CC3)cc2)cc1.Cl | – | 68 | Ratio [2]: 3.91
CN1CCCN(c2ccc(C(=O)Nc3ccccc3C(=O)Nc3ccc(OC(F)(F)F)cc3)cc2)CC1 | 32% | – | –
Cc1ccc(NC(=O)c2cccc(O)c2NC(=O)c2ccc(N3CCCN(C)CC3)cc2)nc1.Cl | – | 290 | Ratio [2]: 2.13
Cc1ccccc1NC(=O)c1ccccc1NC(=O)c1ccc(N2CCCN(C)CC2)cc1 | 16% | – | –
CCc1ccc(NC(=O)c2ccccc2NC(=O)c2ccc(N3CCCN(C)CC3)cc2)cc1 | 15% | – | –
Cc1ccc(NC(=O)c2ccccc2NC(=O)c2ccc(N3CCCN(C)CC3)cc2)nc1 | 73% | – | –
CN1CCCN(c2ccc(C(=O)Nc3ccccc3C(=O)Nc3ccc4ccccc4n3)cc2)CC1 | inactive | – | –
COc1ccc(NC(=O)c2ccccc2NC(=O)c2ccc(N3CCCN(C)CC3)cc2)cn1 | 7% | – | –
CN1CCCN(c2ccc(C(=O)Nc3c(O[C@@H]4O[C@H](C(=O)O)[C@@H](O)[C@H](O)[C@H]4O)cc(Cl)cc3C(=O)Nc3ccc(Cl)cn3)cc2)CC1 | – | 1.5 | Activity [4]: 0.28 µM; Activity [5]: 0.27 µM; IC50 [6]: > 100000 nM; IC50 [7]: > 100000 nM

Compound | inhibition [1] | IC50 [3] [nM] | further results
CN1CCCN(c2ccc(C(=O)Nc3ccccc3C(=O)Nc3ccc(Oc4ccccc4)cc3)cc2)CC1 | 22% | – | –
CN1CCCN(c2ccc(C(=O)Nc3ccccc3C(=O)Nc3ccccn3)cc2)CC1 | 38% | – | –
Cc1ccc(NC(=O)c2ccccc2NC(=O)c2ccc(N3CCCN(C)CC3)cc2)cc1 | 94% | – | –
CN1CCCN(c2ccc(C(=O)Nc3ccccc3C(=O)Nc3ccc(N(C)C)cc3)cc2)CC1 | 24% | – | –
CN1CCCN(c2ccc(C(=O)Nc3c(O)cccc3C(=O)Nc3ccc(Cl)cn3)cc2)CC1.Cl | – | 16 | Ratio [2]: 3.61
COc1ccc(NC(=O)c2cccc(O)c2NC(=O)c2ccc(N3CCCN(C)CC3)cc2)nc1.Cl | – | 220 | Ratio [2]: 2.03
Cc1cc(NC(=O)c2ccccc2NC(=O)c2ccc(N3CCCN(C)CC3)cc2)sn1 | inactive | – | –
CS(=O)(=O)c1ccccc1-c1ccc(NC(=O)c2cc(C(F)(F)F)nn2-c2cccc(CN)c2)c(F)c1.Cl | – | – | Activity [4]: 0.7 µM; Activity [5]: 0.67 µM
COc1ccc(NC(=O)c2ccccc2NC(=O)c2ccc(N3CCCN(C)CC3)cc2)cc1Cl | 39% | – | –
CN1CCCN(c2ccc(C(=O)Nc3ccccc3C(=O)Nc3ccc(Cl)cc3)cc2)CC1 | 100% | – | –
COc1ccc(NC(=O)c2cccc(O)c2NC(=O)c2ccc(N3CCCN(C)CC3)cc2)cc1.Cl | – | 150 | Ratio [2]: 1.97
CC(C)c1ccc(NC(=O)c2ccccc2NC(=O)c2ccc(N3CCCN(C)CC3)cc2)cc1 | 23% | – | –
Cc1cccc(NC(=O)c2ccccc2NC(=O)c2ccc(N3CCCN(C)CC3)cc2)n1 | 9% | – | –
COc1ccc(NC(=O)c2cccc(O[C@@H]3O[C@H](C(=O)O)[C@@H](O)[C@H](O)[C@H]3O)c2NC(=O)c2ccc(N3CCCN(C)CC3)cc2)cc1 | – | 66 | –
CN1CCCN(c2ccc(C(=O)Nc3ccccc3C(=O)Nc3cccc(Cl)c3)cc2)CC1 | 76% | – | –
COc1ccc(NC(=O)c2ccccc2NC(=O)c2ccc(N3CCCN(C)CC3)cc2)cc1OC | inactive | – | –
Cc1cccc(NC(=O)c2ccccc2NC(=O)c2ccc(N3CCCN(C)CC3)cc2)c1 | 88% | – | –
Cc1ccnc(NC(=O)c2ccccc2NC(=O)c2ccc(N3CCCN(C)CC3)cc2)c1 | 56% | – | –
